Source: ChEMBL document CHEMBL1641583, “Design, synthesis, and biological evaluation of N-acetyl-S-(p-chlorophenylcarbamoyl)cysteine and its analogs as a novel class of anticancer agents” (Bioorg Med Chem, 2011)
≈ marks a conversion by molar mass, not a printed value. Calls of active or inactive are those of the source. No cut-off for these calls is given here.

Experiments:
[1] = tested on: OVCAR-3; test: Cytotoxicity against human OVCAR3 cells after 6 days by MTT assay; type: functional, cell-based; details: OVCAR-3, 144 h
[2] = Cytotoxicity against human GC3/C1 cells after 6 days by MTT assay; type: functional, cell-based; details: GC3/C1, 144 h
[3] = tested on: UACC-62; test: Cytotoxicity against human UACC62 cells after 6 days by MTT assay; type: functional, cell-based; details: UACC-62, 144 h
[4] = tested on: SK-MEL-2; test: Cytotoxicity against human SK-MEL-2 cells after 6 days by MTT assay; type: functional, cell-based; details: SK-MEL-2, 144 h
[5] = tested on: UACC-62; test: Cytotoxicity against human UACC62 cells after 1 to 3 days by MTT assay; type: functional, cell-based
[6] = tested on: SK-MEL-2; test: Cytotoxicity against human SK-MEL-2 cells after 1 to 3 days by MTT assay; type: functional, cell-based
[7] = tested on: UACC-62; test: Ratio of compound IC50 to dacarbazine IC50 for human UACC62 cells; type: functional
[8] = tested on: OVCAR-3; test: Cytotoxicity against human OVCAR3 cells after 1 to 3 days by MTT assay; type: functional, cell-based
[9] = tested on: SK-MEL-2; test: Ratio of compound IC50 to dacarbazine IC50 for human SK-MEL-2 cells; type: functional
[10] = Solubility of the compound in ethyl acetate; type: physicochemical
In short: (§1)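 Solubility measured in ethyl acetate and in 0.1 M phosphate buffer pH 7.4; reported in mg/mL.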

[11] = Solubility of the compound in 0.1 M phosphate buffer at pH 7.4; type: physicochemical; in short: as §1
[12] = tested on: UACC-62; test: Cell cycle arrest in human UACC62 cells assessed as DNA accumulation at 0.01 to 1 uM after 6 days using propidium iodide staining by flow cytometry; type: functional, cell-based
In short: (§2)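 Cells seeded in 75 cm² flasks (GC3/c1 0.3 million, UACC-62 0.14 million) in RPMI 1640/10% FBS, exposed 6 days; adherent cells only trypsinized, PBS-washed, 1 million fixed in 70% ethanol at 4 °C, RNase A 30 min 37 °C, propidium iodide 30 min dark at room temperature; DNA content by flow cytometry; mean ± SD, three independent experiments.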

[13] = tested on: UO-31; test: Cytotoxicity against human UO31 cells after 6 days by MTT assay; type: functional, cell-based
[14] = tested on: PC-3; test: Cytotoxicity against human PC3 cells after 6 days by MTT assay; type: functional, cell-based
[15] = tested on: UACC-62; test: Induction of apoptosis in human UACC62 cells assessed as translocation of phosphatidylserine from inner layer to outer layer of cell membrane at > 1 uM after 6 days using annexin V staining by flow cytometry; type: functional, cell-based
[16] = tested on: A-431; test: Cytotoxicity against human A431 cells after 6 days by MTT assay; type: functional, cell-based
[17] = Cell cycle arrest in human GC3/C1 cells assessed as DNA accumulation at 0.01 to 1 uM after 6 days using propidium iodide staining by flow cytometry; type: functional, cell-based; in short: as §2
[18] = tested on: NCI-H226; test: Cytotoxicity against human NCI-H226 cells after 6 days by MTT assay; type: functional, cell-based
[19] = tested on: UACC-62; test: Induction of apoptosis in human UACC62 cells assessed as translocation of phosphatidylserine from inner layer to outer layer of cell membrane after 6 days using annexin V staining by flow cytometry; type: functional, cell-based
In short: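 UACC-62 plated and dosed in 96-well format as for cytotoxicity, 6 days; adherent plus floating cells trypsinized, PBS-washed, 1×10^6 cells/mL in annexin-binding buffer; ~1×10^5 cells stained with Alexa Fluor 488 annexin V and PI 15 min dark, room temperature; early plus late apoptotic fractions summed by flow cytometry; mean ± SD, three experiments.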

[20] = Cytotoxicity against african green monkey CV1 cells after 6 days by MTT assay; type: cell-based; details: Chlorocebus aethiops, CV-1, 144 h

Compound | IC50 [1] [µM] | IC50 [2] [µM] | IC50 [3] [µM] | other results
CN(C)/N=N/c1[nH]cnc1C(N)=O [DACARBAZINE] | 17.7 | 7.67 | 11.8 | IC50 [4]: 120000 nM
CC(=O)N[C@@H](CSC(=O)Nc1ccc(C(F)(F)F)cc1[N+](=O)[O-])C(=O)O | > 200 | > 200 | > 200 | 
CC(=O)N[C@@H](CSC(=O)Nc1cccc(Cl)c1)C(=O)O | > 200 | > 200 | > 200 | 
CC(=O)N[C@@H](CSC(=O)Nc1ccc(Br)cc1)C(=O)O | > 200 | 63.5 | 0.32 | Activity [5]: inactive; Activity [6]: inactive; Ratio IC50 [7]: 37; Activity [8]: inactive; Ratio IC50 [9]: 1000; solubility [10]: 50 mg/mL (≈ 138 mM); solubility [11]: 24 mg/mL (≈ 66.4 mM); IC50 [4]: 120 nM
COc1ccc(NC(=O)SC[C@H](NC(C)=O)C(=O)O)cc1 | > 200 | > 200 | 75.2 | 
CSc1ccccc1NC(=O)SC[C@H](NC(C)=O)C(=O)O | > 200 | > 200 | > 200 | 
CC(=O)N[C@@H](CSC(=O)Nc1ccccc1Cl)C(=O)O | > 200 | > 200 | > 200 | 
COc1ccccc1CNC(=O)SC[C@H](NC(C)=O)C(=O)O | > 200 | > 200 | > 200 | 
CC(=O)N[C@@H](CSC(=O)Nc1ccc([N+](=O)[O-])cc1Cl)C(=O)O | > 200 | > 200 | > 200 | 
COc1ccc(OC)c(NC(=O)SC[C@H](NC(C)=O)C(=O)O)c1 | > 200 | > 200 | > 200 | 
CC(=O)N[C@@H](CSC(=O)Nc1ccccc1)C(=O)O | 153 | 178 | 125 | 
CC(=O)N[C@@H](CSC(=O)Nc1ccc(F)cc1)C(=O)O | > 200 | 114 | 0.036 | Activity [5]: inactive; Activity [6]: inactive; Ratio IC50 [7]: 328; Activity [8]: inactive; Ratio IC50 [9]: 279; solubility [10]: 388 mg/mL (≈ 1290 mM); solubility [11]: 26 mg/mL (≈ 86.6 mM); IC50 [4]: 430 nM
CC(=O)N[C@@H](CSC(=O)Nc1cc(Cl)cc(Cl)c1)C(=O)O | > 200 | > 200 | > 200 | 
CC(=O)N[C@@H](CSC(=O)Nc1ccc(Cl)cc1)C(=O)O | > 200 | 8.13 | 0.024 | Activity [5]: inactive; Activity [12]: inactive; Activity [6]: inactive; Activity [13]: inactive; Ratio IC50 [7]: 490; Activity [14]: inactive; Activity [15]: inactive; Activity [16]: inactive; Activity [17]: inactive; Activity [8]: inactive; Activity [18]: inactive; Ratio IC50 [9]: 16000; Activity [19]: Dose-dependent effect; solubility [10]: 721 mg/mL (≈ 2280 mM); solubility [11]: 26 mg/mL (≈ 82.1 mM); IC50 [4]: 8 nM; IC50 [20]: 522 µM
CC(=O)N[C@@H](CSC(=O)Nc1ccc(I)cc1)C(=O)O | > 200 | > 200 | 46.2 | 
COc1ccccc1NC(=O)SC[C@H](NC(C)=O)C(=O)O | > 200 | > 200 | > 200 | 
CC(=O)N[C@@H](CSC(=O)Nc1ccccc1F)C(=O)O | > 200 | > 200 | > 200 | 
CC(=O)N[C@@H](CSC(=O)Nc1cccc2ccccc12)C(=O)O | > 200 | > 200 | > 200 | 
CC(=O)N[C@@H](CSC(=O)NCc1ccc(Cl)cc1)C(=O)O | > 200 | > 200 | > 200 | 
